Laboratory results as given in ChEMBL document CHEMBL1145417, “Cytotoxic clerodane diterpenoids from fruits of Casearia grewiifolia” (J Nat Prod, 2007).
In brackets after ≈: the same amount, converted by molar mass. Activity calls are given as the source filed them. The rule behind the calls is not given here.

Key:
Type in all cases: functional, cell-based
[1] = system: NCI-H187; assay: Cytotoxicity against human NCI-H187 cells
Procedure, shortened: (§1)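 Colorimetric cytotoxicity assay following Skehan and co-workers' method. The cells were human KB (epidermoid carcinoma of the mouth), BC1 (breast cancer) and NCI-H187 (small cell lung cancer). Ellipticine and doxorubicin were the reference compounds.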

[2] = system: KB; assay: Cytotoxicity against human KB cells; procedure, shortened: as §1
[3] = (§2) Cytotoxicity against human BC1 cells; procedure, shortened: as §1
[4] = system: BC1; assay: as §2; procedure, shortened: as §1

| Compound | IC50 [1] [µg/mL] | IC50 [2] [µg/mL] | IC50 [3] [µg/mL] | Activity [2] | Activity [4] |
| --- | --- | --- | --- | --- | --- |
| C=C/C(C)=C\C[C@]1(C)[C@H](C)CC[C@@]23C(=C[C@H](OC(=O)CCC)C[C@@H]12)[C@@H](OC(C)=O)O[C@H]3OC(C)=O (relative stereo) [CASEARGREWINS E] | 0.15 (≈ 0.307 µM) | 0.66 (≈ 1.35 µM) | 0.91 (≈ 1.86 µM) |  |  |
| C=C/C(C)=C\C[C@]1(C)[C@H](C)C[C@H](O)[C@@]23C(=C[C@H](OC(=O)CCC)C[C@@H]12)[C@@H](OC(C)=O)O[C@H]3OC(C)=O (relative stereo) [CASEARGREWINS F] | 4.72 (≈ 9.35 µM) |  | 0.2 (≈ 0.396 µM) | inactive |  |
| C=C/C(C)=C\C[C@]1(C)[C@H](C)C[C@H](O)[C@@]23C(=C[C@H](OC(=O)CCC)C[C@@H]12)[C@@H](OC)O[C@H]3OC(C)=O (relative stereo) [CASEARGREWINS G] | 5.57 (≈ 11.7 µM) | 0.67 (≈ 1.41 µM) | 3.97 (≈ 8.33 µM) |  |  |
| C=C/C(C)=C\C[C@]1(C)[C@H](C)CC[C@@]23C(=C[C@H](OC(=O)CCCCC)C[C@@H]12)[C@@H](OC(C)=O)O[C@H]3OC(C)=O (relative stereo) [CASEARGREWINS H] | 0.54 (≈ 1.05 µM) | 0.88 (≈ 1.7 µM) | 0.21 (≈ 0.406 µM) |  |  |
| C=C/C(C)=C\C[C@]1(C)[C@H](C)C[C@H](O)[C@@]23C(=C[C@H](OC(=O)CCCCC)C[C@@H]12)[C@@H](OC(C)=O)O[C@H]3OC(C)=O (relative stereo) [CASEARGREWINS I] | 0.33 (≈ 0.62 µM) | 3.04 (≈ 5.71 µM) | 0.36 (≈ 0.676 µM) |  |  |
| C=C/C(C)=C\C[C@]1(C)[C@H](C)C[C@H](O)[C@@]23C(=C[C@H](OC(=O)CCCCC)C[C@@H]12)[C@@H](OC)O[C@H]3OC(C)=O (relative stereo) [CASEARGREWINS J] | 1.22 (≈ 2.42 µM) |  | 0.99 (≈ 1.96 µM) | inactive |  |
| C=C/C(C)=C\C[C@]1(C)[C@H](C)[C@@H](O)[C@H](O)[C@@]23C(=C[C@H](OC(=O)CCCCC)C[C@@H]12)[C@@H](OC)O[C@H]3OC(C)=O (relative stereo) [CASEARGREWINS K] | 5.11 (≈ 9.81 µM) |  | 3.4 (≈ 6.53 µM) | inactive |  |
| C=C/C(C)=C\C[C@]1(C)[C@H](C)C[C@H](O)[C@@]23C(=C[C@H](OC(=O)CC(C)C)C[C@@H]12)[C@@H](OC(C)=O)O[C@H]3OC(C)=O (relative stereo) [CASEARGREWINS L] | 0.32 (≈ 0.617 µM) | 6 (≈ 11.6 µM) |  |  | inactive |
| COc1cccc2c1C(=O)c1c(O)c3c(c(O)c1C2=O)C[C@@](O)(C(=O)CO)C[C@@H]3O[C@H]1C[C@H](N)[C@H](O)[C@H](C)O1 [DOXORUBICIN] | 0.048 (≈ 0.0883 µM) | 0.23 (≈ 0.423 µM) | 0.13 (≈ 0.239 µM) |  |  |
| Cc1c2ccncc2c(C)c2c1[nH]c1ccccc12 [ELLIPTECINE] |  | 0.67 (≈ 2.72 µM) | 0.13 (≈ 0.528 µM) |  |  |
| C=C/C(C)=C\C[C@]1(C)[C@H](C)[C@@H](O)[C@H](O)[C@@]23C(=C[C@H](OC(=O)CC(C)C)C[C@@H]12)[C@@H](OC(C)=O)O[C@H]3OC(C)=O [ESCULENTIN B] | 0.68 (≈ 1.27 µM) |  | 0.17 (≈ 0.318 µM) | inactive |  |
